The values below come from ChEMBL document CHEMBL1142458, “Computational structure-activity relationship analysis of non-peptide inducers of macrophage tumor necrosis factor-alpha production” (Bioorg Med Chem, 2008).

In series [1] the test system is J774.A1. Description: Cytotoxicity against mouse J774.A1 cells assessed as effect on cell viability at <=50 uM after 24 hrs. The series is classed as cell-based. As to conditions: j774.a1, 24 h.
The test system of series [2] is J774.A1. The experiment in a line: Stimulation of TNFalpha production in mouse J774.A1 cells at 50 uM after 24 hrs by ELISA relative to untreated control. The series is classed as functional. The method in brief:
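Murine J774.A1 macrophages grown in DMEM with 10% heat-inactivated FBS and 10 mM HEPES at 37°C under 5% CO2, detached by scraping. Plated at 2×10^5 cells/well in medium with 3% FBS and exposed 24 hr to compound, DMSO vehicle or LPS. Supernatant TNF-α measured by murine ELISA against a standard curve. Reported as fold-increase over DMSO control.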

Calls of active or inactive are those of the source. How the calls were made is not given here.

For `Cc1ccc(-c2ccc(/C=N/NC(=O)c3cncc(Br)c3)o2)cc1Cl`, the Activity result with J774.A1 [1] is given as “Non-toxic”. In addition, the “fold change (FC)” value in the series on J774.A1 [2] worked out at 10.

For `Cc1ccc(C(=O)N/N=C/c2ccc(-c3ccc(Cl)cc3Cl)o2)cn1`, the Activity result with J774.A1 [1] is “Non-toxic”. Besides, the result in the series with J774.A1 [2] was inactive.

Regarding `O=C(N/N=C/c1ccc(-c2ccccc2Cl)o1)c1cccnc1`, the Activity result in the series on J774.A1 [1] is reported as “Non-toxic”. Further, the outcome in the series on J774.A1 [2] was inactive.

Consider `Cc1ccc(C(=O)N/N=C/c2ccc(-c3ccc(Cl)c(Cl)c3)o2)cn1`, for which the Activity result with J774.A1 [1] was “Non-toxic”. The result with J774.A1 [2] was inactive.

Turning to `O=C(N/N=C/c1ccc(-c2ccc(Br)cc2)o1)c1cccnc1`, the Activity entry in the series on J774.A1 [1] is given as “Non-toxic”. Further, the result with J774.A1 [2] was inactive.

Regarding `Cc1ccc(C(=O)N/N=C/c2ccc(-c3cccc(Br)c3)o2)cn1`, the Activity entry with J774.A1 [1] was “Non-toxic”. In the series with J774.A1 [2], the outcome was inactive.
